Compounds with a hit are over-represented: about 3.1% of the library has one in this group of screens.
Cneo AK release: Cryptococcus neoformans lysis via adenylate kinase release | C. neoformans lysis, adenylate kinase release luminescence, 4 h; normalised: neutral wells 0, clomiphene wells 100 | lysis activity, % at 15 µM | 0.2% of 360,000 active;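 active means mean lysis activity across replicates of at least 80%, whatever share of replicates individually reach that level; inactive means mean lysis activity below 80%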
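Assay system: C. neoformans cells. Amount: yeast cell density of 5 × 10^6 cells/mL. Technique: AK luminescence. Buffer or medium: YPD. Times: static 4 h at 37 °C with compound, 1 h detection. Dosing: single-point compound dose. Read-out: lysis from increased AK signal.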
E-selectin induc: induces E-selectin expression in human endothelial cells | HUVEC E-selectin immunofluorescence imaging; normalized: neutral wells 0, TNF-alpha wells 100 | activation, % at 7.58 µM | 0.37% of 260,000 active | AID 686992;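 active means mean E-selectin-positive cell signal at least 10% of the positive control, reached in at least 60% of replicates, without over 20% cell loss; inconclusive means no rule given, readout overlaps actives, possibly toxicity-flagged; inactive means the rest, including those meeting only one limit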
Target sequence (P16581 whole entry, looked up): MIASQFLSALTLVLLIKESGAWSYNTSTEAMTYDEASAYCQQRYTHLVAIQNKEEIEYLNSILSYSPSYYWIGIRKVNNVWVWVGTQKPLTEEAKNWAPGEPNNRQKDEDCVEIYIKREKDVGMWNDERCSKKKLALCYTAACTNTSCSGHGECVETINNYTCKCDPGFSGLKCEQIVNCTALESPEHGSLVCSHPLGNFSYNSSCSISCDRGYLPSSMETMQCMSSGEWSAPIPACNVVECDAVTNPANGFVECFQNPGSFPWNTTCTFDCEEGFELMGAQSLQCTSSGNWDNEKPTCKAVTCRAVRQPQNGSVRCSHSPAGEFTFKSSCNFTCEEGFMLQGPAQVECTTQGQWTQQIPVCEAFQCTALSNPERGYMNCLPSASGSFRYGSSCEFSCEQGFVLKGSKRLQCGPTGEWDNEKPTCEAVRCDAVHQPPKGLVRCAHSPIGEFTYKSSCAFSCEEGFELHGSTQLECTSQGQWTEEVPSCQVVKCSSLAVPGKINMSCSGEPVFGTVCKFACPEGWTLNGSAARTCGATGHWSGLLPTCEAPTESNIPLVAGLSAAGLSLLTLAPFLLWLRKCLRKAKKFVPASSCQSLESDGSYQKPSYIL
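Assay system: HUVEC primary endothelial cells. Input: 3,000 HUVEC seeded per well. Doses: one compound dose added by pin transfer. Read-out basis: % PE-positive cells. Benchmarks: TNF-alpha high, DMSO low. Detection: immunofluorescence imaging. Buffer or medium: EGM-2, gelatin.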
rRNA inh HTS: inhibitors of bacterial rRNA selective over humanized ribosomes; E. coli WT GFP vs humanized-ribosome RFP mutants, fluorescence, 24 h; hits give low values; DMSO median 0, no signal -100; GFP signal change (wild-type ribosome), % (no concentration beside the values); 1.6% of 350,000 active;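 active means significant combined selectivity score with lowered wild-type GFP, culture density cut under 30%, mutant RFP and density less affected; inactive means any of these conditions unmet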
miR122 inh: blocks miR-122 activity in Huh7 sensor cells; 0.3% of 340,000 active; activation (reporter increase), % at 12.5 µM; Huh7 miR-122 Renilla luciferase sensor, 48 h; neutral wells = 0, positive control = 100; AID 602342;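 active means mean replicate activation score at least 90 and every replicate individually at or above 90; inconclusive means only one of the two criteria met; inactive means neither criterion met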;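 further: higher luciferase means less miR-122 activity so hits act as miR-122 inhibitors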
DENV2 CPE rescue: DENV2-induced cell death inhibition; DENV2-infected cells, cytopathic effect rescue, plate reader; CPE inhibition, % at 9.99 µM; 1.7% of 350,000 active; AID 651640; in the data active means CPE inhibition above about 20%, passing the limit was not always enough; inconclusive means no clear call, values can overlap the other calls; tested in BHK-21 cells;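 further: 0% = median of neutral control wells and 100% = median of positive control wells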
* = called active by the depositor; ? = inconclusive; nt = not tested or not shown; [ ] = remark or other dose.

SMILES | Cneo AK release | E-selectin induc | rRNA inh HTS | miR122 inh | DENV2 CPE rescue
CCCCC1=CC2=C(c3ccco3)C(=O)C(C)(OC(=O)c3ccc(OC)cc3)C(=O)C2=CN1C1CC1 (centres undefined) | 22 | 0 | 7 | -3 | 53*
CC(C)(C)NC(=S)N1CCC(C(=O)c2ccc(Cl)cc2)CC1 | 19 | nt | 4 | 1 | 21*
CN(c1cccc(NC(=O)c2ccc(C(C)(C)C)cc2)c1)S(C)(=O)=O | -9 | 4 | -15 | -4 | 21*
CC(C)n1cnc2c(NCc3ccccc3)cc(Cc3ccc(F)cc3)cc21 | 4 | 1 | -21* | 5 | nt
COc1ccc2cc(-c3[nH]ncc3CN3CCCC3c3nonc3C)ccc2c1 (centres undefined) | 0 | nt | -23* | -7 | -4
C[n+]1ccccc1COc1ccc(C(C)(C)C)cc1 | nt | nt | 10 | nt | 23*
Cc1ccc(OCCn2c(=S)[nH]c3c(N)ncnc32)cc1 | -2 | 0 | -37* | 31 | -1
O=C(C/C=N\OCc1ccc([N+](=O)[O-])cc1)Nc1ccccc1 | 2 | 0 | -2 | -4 | -4
Cc1ccc(C(=O)Nc2nc(C)c(C(=O)Nc3ccc4c(c3)CCC4)s2)cc1 | -2 | 1 | -30* | 15 | 3
COc1ccccc1-c1cnc2c(c1)C(=O)N([C@H](C)CO)C[C@@H](C)[C@H](CN(C)CC1CCOCC1)O2 | 0 | 0 | 5 | -3[16.7 µM] | 1
c1ccc(-n2nnnc2NCCc2c[nH]c3ccccc23)cc1 | 0 | nt | nt | -32 | nt
CN(C)C(=O)c1cccc(-c2ccc3c(c2)[C@H]2[C@H](CCN2C(=O)c2cccnc2)[C@@H](CO)N3)c1 | -2 | 1 | 1 | -1[16.7 µM] | 31*
O=C(NCC[C@H]1CC[C@@H](NS(=O)(=O)c2ccc(F)cc2)[C@H](CO)O1)Nc1ccc(Cl)cc1 | 14 | 0 | -15 | -11[16.7 µM] | -5
CCOC(=O)C1CCN(C(=O)c2cccc(Cl)c2)CC1 | 1 | nt | nt | 4 | nt
C[C@@H]1CN([C@@H](C)CO)C(=O)c2cc(NS(=O)(=O)c3ccc(F)cc3)ccc2O[C@@H](C)CCCCO[C@@H]1CN(C)C(=O)CCCN(C)C | -4 | 0 | 2 | -1[16.7 µM] | 83*
Cn1c(=O)n(C)c2cc(N3CCOCC3)c(NC(=O)c3ccc(F)cc3)cc21 | -4 | nt | 2 | nt | 42*
CCOc1cc2c(cc1OCC)CN(C(=O)c1cccc(S(=O)(=O)N3CCCC3)c1)CC2 | 6 | nt | -19* | nt | -2
CCC(=O)N1C[C@H](C)[C@H](OC)CN(C)C(=O)c2ccc(NC(=O)NC(C)C)cc2OC[C@H]1C | nt | 0 | 0 | nt | 70*
COc1ccc(/C=C/CN2CCCC(CO)(Cc3cccc(Cl)c3)C2)cc1 (centres undefined) | 4 | 0 | -47* | -11 | -7
CC(=O)N[C@@H]1C[C@@H]2O[C@H](CO)CC[C@@H]2O[C@@H]1CCc1ccc(C#CC2(O)CCCC2)cc1 | nt | nt | nt | nt | 21*
COCCNCC(=O)Nc1ccc(C)c(S(=O)(=O)N2CCCCC2)c1 | 0 | 3 | 3 | nt | -1
COC(=O)c1cc2ccsc2n1Cc1cccc(F)c1 | nt | nt | -12 | nt | 0
CNC(=O)C[C@H]1CC[C@H]2[C@@H](COC[C@@H](O)CN2Cc2ccncc2)O1 | 4 | 0 | -2 | -1[16.7 µM] | -11
CC1(C(=O)NS(=O)(=O)c2cccc(Cl)c2)CCN1C(=O)COc1ccc(Cl)cc1 (centres undefined) | -3 | 0 | 0 | nt | 86*
COCC(=O)Nc1ccc2c(c1)C(=O)N(C)[C@@H]1CC[C@@H](CC(=O)Nc3cn(C)nc3C)O[C@H]1CO2 | -1 | 0 | 4 | 4[16.7 µM] | -8
SMILES | Cneo AK release | E-selectin induc | rRNA inh HTS | miR122 inh | DENV2 CPE rescue
Cc1ccc(S(=O)(=O)Nc2ccc3c(c2)C(=O)N([C@@H](C)CO)C[C@H](C)[C@@H](CN(C)S(C)(=O)=O)OCCCC[C@@H](C)O3)cc1 | 1 | 1 | 4 | 11[16.7 µM] | 26*
O=C(Nc1cscc1S(=O)(=O)c1ccccc1)c1ccccc1Cl | -1 | 1 | -22* | 5 | 0
Cc1ccc(NC(=O)N(C2=NCC(C)S2)c2ccccc2)cc1 (centres undefined) | -1 | nt | nt | ? | nt
O=C(OCCN=C1NS(=O)(=O)c2ccccc21)c1ccccc1 | -11 | nt | nt | 215* | nt
O=C1C(=C(c2ccccc2)N2CCOCC2)Cc2ccccc21 | nt | nt | -22* | nt | 6
CC(C)NC(=O)N(C)C[C@@H]1Oc2ccc(NC(=O)CCN3CCOCC3)cc2C(=O)N([C@@H](C)CO)C[C@H]1C | 2 | 33* | 4 | 7[16.7 µM] | -2
C[C@@H]1CN([C@@H](C)CO)S(=O)(=O)c2ccc(-c3ccncc3)cc2O[C@H]1CN(C)C(=O)C1CCC1 | nt | 1 | -1 | 0[16.7 µM] | nt
CO[C@H]1CN(C)C(=O)c2ccc(NC(=O)NC(C)C)cc2OC[C@@H](C)N(CCC(F)(F)F)C[C@H]1C | -1 | 0 | 0 | 3[16.7 µM] | -3
CC(=O)Nc1nc(-c2ccc([N+](=O)[O-])cc2)cs1 | nt | -2 | 8 | nt | 8
CN(C)C(=O)c1cccc(-c2ccc([C@@H]3[C@@H](C#N)N(C(=O)C4CCCC4)[C@@H]3CO)cc2)c1 | nt | 0 | -3 | nt | 7
COc1ccccc1-c1ccc2c(c1)[C@@H]1[C@@H](CCN1C(=O)c1ccc3c(c1)OCO3)[C@H](CO)N2 | 15 | 0 | 0 | -5[16.7 µM] | -18
C[C@H](CO)N1C[C@H](C)[C@H](CN(C)S(C)(=O)=O)Oc2ccc(NC(=O)C3CCCCC3)cc2CC1=O | 9 | -6 | 4 | 6[16.7 µM] | -3
CCOC(=O)[C@]12CCC=C1N(Cc1ccccc1)C(=O)[C@H](CC(=O)NCCC(C)C)C2 | nt | 0 | -24* | nt | -13
CC=Cc1ccc2n(c1=O)C[C@H]1[C@H](CO)[C@@H](C(=O)NC3CCCC3)N(Cc3ccccc3)[C@@H]21 (mixture of isomers) | -1 | 0 | -6 | 1[16.7 µM] | -2
C#CCOCCOCCOCCNc1nc(N2CCN(C(=O)[C@H](CCCN=C(N)N)n3cc(C(N)[C@@H](C)CC)nn3)CC2)nc(N2CCN(C(=O)[C@H](CC(N)=O)n3cc([C@@H](N)C(C)C)nn3)CC2)n1 (some centres undefined) | 3 | 0 | 4 | -2 | 37*
COc1cc(Br)c(CNc2cc(C)ccc2C)cc1OC | 3 | 0 | -24* | 5 | -1
CC(C)NC(=O)N1CC2(C1)[C@H](c1ccccc1)[C@@H](CO)N2CCC(F)(F)F | nt | 1 | 4 | nt | -8
COc1ccc(-c2cnc3c(c2)C(=O)N([C@@H](C)CO)C[C@@H](C)[C@H](CN(C)C(=O)C2CC2)O3)cc1 | nt | 1 | -4 | 13[16.7 µM] | nt
COc1ccc(CCNC(=O)C(=O)c2c[nH]c3ccccc23)cc1OC | -1 | 0 | -35 | nt | 20
CCCCCNC(=O)c1[nH]c(C(F)(F)F)nc1-c1ccccc1 | -2 | nt | nt | -4 | 28*

Assay outcomes deposited in PubChem BioAssay by Broad Institute.
